In ChEMBL document CHEMBL1140926, “Novel indazole non-nucleoside reverse transcriptase inhibitors using molecular hybridization based on crystallographic overlays” (J Med Chem, 2009) one finds IC50, CC50 and half-life data, which are given here for ten compounds.

For data set [1], the target named is Human immunodeficiency virus type 1 reverse transcriptase (Human immunodeficiency virus 1, UniProt Q72547). As to the kind of experiment: Inhibition of RNA-dependent DNA polymerase activity of wild type HIV1 reverse transcriptase.
Data set [2] is described as follows: Cytotoxicity against human HeLaP4 cells. Format: cell-based.
The nature of data set [3]: Metabolic stability in human liver microsomes assessed as half life. Format: ADME, Microsome.
Data set [4] is described as follows: Metabolic stability in human hepatocytes assessed as half life. It counts as ADME, cell-based, Liver, Hepatocyte.
Data set [5] deals with Human immunodeficiency virus 1. In words: Antiviral activity against HIV1 NL4-3 in HeLaP4 reporter cell assessed as virus replication by FluorAceTM beta-galactosidase reporter assay. Format: functional, organism-based. As to conditions: Human immunodeficiency virus 1, NL4-3, HeLaP4. An outline of the steps: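 Antiviral IC50 reported as the geometric mean of at least three independent experiments, with standard deviation given.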

In data set [6] the target is Human immunodeficiency virus type 1 reverse transcriptase (Human immunodeficiency virus 1, UniProt Q72547, Y181C). In words: Inhibition of RNA-dependent DNA polymerase activity of HIV1 reverse transcriptase Y181C mutant.
Data set [7] addresses Human immunodeficiency virus type 1 reverse transcriptase (Human immunodeficiency virus 1, UniProt Q72547, K103N). As to the kind of experiment: Inhibition of RNA-dependent DNA polymerase activity of HIV1 reverse transcriptase K103N mutant.

Each structure is given as a SMILES string.

Regarding `Cc1n[nH]c2cccc(Oc3cc(C#N)cc(C#N)c3)c12`, the 50% inhibitory concentration (IC50) in data set [1] worked out at 332 nM.
In turn, `Cc1n[nH]c2ccc(Cl)c(Oc3cc(C#N)cc(C#N)c3)c12` gave an IC50 in data set [1] of 399 nM.
In data set [1], `CNCc1n[nH]c2cccc(Oc3cc(C#N)cc(C#N)c3)c12` came in with an IC50 of more than 30000 nM.
`Cc1n[nH]c2ccc(F)c(Oc3cc(C#N)cc(C#N)c3)c12` returned a 50% cytotoxic concentration (CC50) in data set [2] of more than 100000 nM. For the same compound, the figures for the half-life in data set [3] and in data set [4] were more than 2 h and more than 6 h, respectively. Further, the half-maximal inhibitory concentration (IC50) in data set [5] amounted to 14 nM; in data set [6] it was 145 nM; in data set [1], 50 nM.
Compound `Cc1n[nH]c2c(CO)ccc(Oc3cc(C#N)cc(C#N)c3)c12` came in with a CC50 in data set [2] of more than 100000 nM. Moreover, the half-life was more than 2 h in data set [3] and 0.183 h in data set [4]. The 50% inhibitory concentration (IC50) worked out at 14 nM in data set [5], 71 nM in data set [1] and 1270 nM in data set [7].
In the case of `COCc1n[nH]c2cccc(Oc3cc(C#N)cc(C#N)c3)c12`, it took 1670 nM to reach half-maximal inhibition in data set [1] (IC50).
For the compound `CC(C)c1nc(COC(N)=O)n(Cc2ccncc2)c1Sc1cc(Cl)cc(Cl)c1` [CAPRAVIRINE], in data set [3], the half-life turned out to be 0.125 h. Moreover, the IC50 in data set [5] was 0.5 nM.
In data set [2], `CCc1n[nH]c2ccc(F)c(Oc3cc(C#N)cc(C#N)c3)c12` showed a CC50 of more than 100000 nM. Further, the results for the half-life in data set [3] and in data set [4] were more than 2 h and more than 6 h, respectively. For the same compound, the IC50 was determined as 4.6 nM in data set [5], 32 nM in data set [6], 25 nM in data set [1] and 183 nM in data set [7].
Regarding `O=C1Nc2ccc(Cl)cc2[C@@](C#CC2CC2)(C(F)(F)F)O1` [EFAVIRENZ], the IC50 in data set [5] turned out to be 0.4 nM.
In data set [1], `CCc1n[nH]c2cccc(Oc3cc(C#N)cc(C#N)c3)c12` yielded an IC50 of 112 nM.

The IC50 is the midpoint of a concentration-inhibition curve. What is called CC50 is the concentration at which the toxic effect on the cells reaches its halfway point. High values mean better tolerance by the cells, low ones harm at low concentration. One may read the half-life as the time needed for the level to fall by half in the phase considered.
